Source: PubChem (several laboratories)
Shown are actives, neighbours in structure and some others; about 3.5% of the full set was active somewhere.
ABCB1 block: blocks JC-1 efflux by human ABCB1 transporter. CCRF-Adr cells, flow cytometry. hit rate 0.067% among 190,000. P08183. inhibition, % at 6.6 µM; in the data active = inhibition above about 40%;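 also: 0% = vehicle and 100% = reference inhibitor; higher value means more JC-1 retained so stronger ABCB1 efflux block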
Target sequence (P08183 whole entry, looked up): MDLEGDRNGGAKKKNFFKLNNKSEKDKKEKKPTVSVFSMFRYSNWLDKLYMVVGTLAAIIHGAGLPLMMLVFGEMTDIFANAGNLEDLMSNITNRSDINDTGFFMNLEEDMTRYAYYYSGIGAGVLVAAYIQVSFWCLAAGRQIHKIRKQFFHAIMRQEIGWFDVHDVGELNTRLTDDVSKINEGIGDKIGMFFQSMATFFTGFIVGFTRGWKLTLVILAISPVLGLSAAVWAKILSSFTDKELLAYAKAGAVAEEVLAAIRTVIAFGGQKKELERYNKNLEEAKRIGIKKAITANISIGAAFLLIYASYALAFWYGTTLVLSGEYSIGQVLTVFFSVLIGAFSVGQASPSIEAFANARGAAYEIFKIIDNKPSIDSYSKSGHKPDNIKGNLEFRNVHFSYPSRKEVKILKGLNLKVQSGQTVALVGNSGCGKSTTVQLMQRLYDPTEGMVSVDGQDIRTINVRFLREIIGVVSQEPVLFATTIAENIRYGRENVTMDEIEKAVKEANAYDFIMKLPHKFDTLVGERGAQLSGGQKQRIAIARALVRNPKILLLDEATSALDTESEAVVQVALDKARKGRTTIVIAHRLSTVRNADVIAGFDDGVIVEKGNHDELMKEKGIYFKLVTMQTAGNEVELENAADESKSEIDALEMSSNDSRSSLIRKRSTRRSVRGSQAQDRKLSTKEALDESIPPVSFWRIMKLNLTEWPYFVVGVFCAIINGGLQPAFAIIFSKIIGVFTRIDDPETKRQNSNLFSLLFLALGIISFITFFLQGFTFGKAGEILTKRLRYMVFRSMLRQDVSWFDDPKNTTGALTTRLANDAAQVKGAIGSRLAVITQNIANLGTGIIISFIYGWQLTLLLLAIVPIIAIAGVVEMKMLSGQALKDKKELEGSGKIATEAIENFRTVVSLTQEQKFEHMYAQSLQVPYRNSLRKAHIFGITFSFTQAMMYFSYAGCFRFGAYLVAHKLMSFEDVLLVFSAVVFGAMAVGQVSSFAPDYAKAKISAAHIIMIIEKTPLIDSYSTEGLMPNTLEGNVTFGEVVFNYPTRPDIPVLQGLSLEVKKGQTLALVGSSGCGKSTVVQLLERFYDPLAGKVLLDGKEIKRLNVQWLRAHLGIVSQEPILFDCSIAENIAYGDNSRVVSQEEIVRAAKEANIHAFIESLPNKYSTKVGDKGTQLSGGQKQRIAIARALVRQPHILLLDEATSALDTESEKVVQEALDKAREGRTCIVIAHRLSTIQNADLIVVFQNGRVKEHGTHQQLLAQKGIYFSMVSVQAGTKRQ
MEKK3 PB1 HTS: raises or lowers MEK5 binding to the human MEKK3 PB1 domain; bead-based flow cytometry, Alexa488-MEK5 binding to MEKK3; actives lie on both sides; 0 = blocked by unlabeled MEK5, 100 = vehicle; hit rate 1.4% among 290,000; binding response (% of control), % at 10 µM; Q99759; AID 1529;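 active = binding response more than 3 SD above or below the average of its plate-row segment, actives on both sides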;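 also: Alexa488 bead fluorescence after subtracting the streptavidin-only scavenger bead signal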
ABCG2 block: human ABCG2 inhibition, ABCB1 as counter-screen | inhibition, % at 6.6 µM | hit rate 0.1% among 190,000 | Q9UNQ0 | AID 1325 | IgMXP3 cells, JC-1 efflux, flow cytometry;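 active = inhibition above 80%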;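 also: 0% = DMSO and 100% = nicardipine control wells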
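Test system: ABCG2 IgMXP3 and barcoded ABCB1 CCRF-Adr cell mix; Schedule: cells with compound and JC-1, 10 min at 25 °C, rotating, no wash; Technique: flow cytometry of retained JC-1 fluorescence; Measure: % inhibition of efflux relative to nicardipine and DMSO; Controls: nicardipine high and DMSO low controls.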
MEKK2 WT-MEK5: raises or lowers MEK5 binding to wildtype human MEKK2 PB1 domain | hit rate 1.1% among 290,000 | bead flow cytometry, Alexa488-MEK5 binding to MEKK2 WT; actives lie on both sides | Q9Y2U5 | binding response (% of control), % at 10 µM | AID 1531; in the data active = binding response below about 67% or above about 130%
MEKK2mut PB1 HTS: signal of MEK5 binding to mutant human MEKK2 PB1 domain; AID 1530; percent response, % at 10 µM; bead flow cytometry, Alexa488-MEK5 binding to MEKK2 mutant; hit rate 0.35% among 290,000; in the data active = percent response above about 24%, passing the limit was not always enough
WT yeast gro inh: growth inhibition of WT yeast, mitochondrial fusion screen | mitochondrial fusion phenotypic screen, WT strain | hit rate 2.1% among 190,000 | inhibition, % at 10 µM | AID 1362; in the data active = inhibition above about 58%; tested in S. cerevisiae
MEKK2wt confirm: raises or lowers MEK5 binding to wildtype human MEKK2, retest | shares compounds with MEKK3 PB1 HTS | bead flow cytometry, Alexa488-MEK5 binding to MEKK2 WT; actives lie on both sides | binding response (% of control), % at 10 µM | hit rate 2.4% among 5,900; in the data active = binding response below about 16% or above about 210%; inactive = in between
MEKK2mut-MEK5: signal of MEK5 binding to mutant human MEKK2, retest | shares compounds with MEKK3 PB1 HTS | bead flow cytometry, Alexa488-MEK5 binding to MEKK2 mutant | percent response, % at 10 µM | hit rate 2% among 5,900 | AID 1893; in the data active = percent response mostly above about 71%, no sharp cut-off; inactive = mostly below about 38%;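 also: higher means compound restores mutant binding toward wildtype level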
MEKK3-MEK5 inh: confirmation of inhibitors of MEK5 binding to human MEKK3 | shares compounds with MEKK3 PB1 HTS | bead flow cytometry, Alexa488-MEK5 binding to MEKK3; stronger effect = lower value | binding response (% of control), % at 10 µM | hit rate 1.8% among 5,900;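 active = binding response below 72% of control, or above a set upper limit, though filed actives all read lower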;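 also: 100% = DMSO only wells and 0% = binding blocked by excess unlabeled MEK5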
Starred values were filed as active, the others as inactive; . = no result shown; [ ] = remark or other dose.

SMILES	ABCB1 block	MEKK3 PB1 HTS	ABCG2 block	MEKK2 WT-MEK5	MEKK2mut PB1 HTS	WT yeast gro inh	MEKK2wt confirm	MEKK2mut-MEK5	MEKK3-MEK5 inh
COc1ccc(/C=C/C(=O)c2ccc3c(c2)OCCO3)cc1[N+](=O)[O-]	2.2	132.0*	53.1	120.0	6.0	1.6	97.0	-3.0	97.0
CC(C)(C)NC(=O)NC(=O)COC(=O)c1cc[n+]([O-])cc1	1.1	96.0	5.1	95.0	-2.0	8.1	.	.	.
Cc1ccccc1N(C(=O)Cc1c[nH]c2ccccc12)C(C(=O)NC1CCCCC1)c1ccco1 (stereo not drawn)	0.7	98.0	0.7	98.0	-2.0	-16.7	.	.	.
CCOC(=O)n1c(O)c(N=NC(N)=S)c2cc(C)ccc21	.	68.0*[inhibitor]	.	69.0	-20.0	.	104.0	2.0	103.0
COc1cc(Br)c(-c2sc(Nc3ccccc3)n[n+]2-c2ccc(F)cc2)cc1OC	.	104.0	.	133.0	34.0*	.	149.0	32.0	103.0
CC1(OC(=O)CCc2ccccc2)C(=O)C=C2C=C(c3ccc(C#N)cc3)N(CCN3CCOCC3)C=C2C1=O (stereo not drawn)	.	117.0	.	138.0*	2.0	.	104.0	1.0	101.0
CCN1CCN(Cc2ccc(NC(=O)c3ccc(C)c(NC(=O)c4nccn4C)c3)cc2C(F)(F)F)CC1	.	94.0	.	104.0	3.0	.	.	.	.
O=C(N/N=C/c1cccnc1)C(O)c1ccccc1 (stereo not drawn)	0.1	146.0*	2.7	110.0	1.0	-2.2	106.0	4.0	107.0
CCN1CCc2c(sc(NC(=O)c3ccc(S(=O)(=O)N4CCCCCC4)cc3)c2C(=O)NC)C1	.	107.0	.	120.0	9.0	.	.	.	.
O=C(CCSCc1ccc(Cl)cc1)NC1CCCC1	-0.7	151.0*	-6.5	109.0	1.0	15.1	98.0	-8.0	102.0
Cc1ccnc(NCc2ccc(Cl)cc2)c1	.	103.0	.	111.0	6.0	.	.	.	.
Cc1ccccc1-n1c(SCC(=O)N/N=C/C=C/c2ccccc2[N+](=O)[O-])nc2ccccc2c1=O	6.3	134.0*	17.2	102.0	0.0	5.7	97.0	-7.0	104.0
C/C(=N\Nc1ccc(S(N)(=O)=O)cc1[N+](=O)[O-])c1cccnc1	.	107.0	.	107.0	12.0	.	.	.	.
COc1cccc(-c2cccc(NC(=O)C3CCN(Cc4cnn(C)c4)CC3)c2)c1	.	98.0	.	105.0	8.0	.	.	.	.
CC(=O)NC(=S)Nc1ccc(S(=O)(=O)N(C)Cc2ccccc2)cc1	1.3	100.0	7.0	102.0	5.0	16.0	.	.	.
Cc1[nH]n(-c2ccc([N+](=O)[O-])cc2)c(=O)c1C=NCCc1c(C)[nH]c2ccccc12	0.3	133.0*	16.5	107.0	0.0	29.9	91.0	-7.0	86.0
O=C(NCC1CCCO1)C1CCC(=O)N1Cc1ccc(F)cc1 (stereo not drawn)	0.7	-1.0*[inhibitor]	1.8	-4.0*[inhibitor]	-26.0	-17.7	101.0	-2.0	101.0
O=C(CSc1n[nH]c(Cc2ccccc2)n1)Nc1ccccc1Br	.	100.0	.	99.0	8.0	.	.	.	.
Cc1c(Cc2ccc3c(c2)OCO3)sc(NC(=O)c2ccccc2)c1C(N)=O	-0.2	75.0*[inhibitor]	0.3	81.0	-7.0	12.2	97.0	-1.0	100.0
COc1ccc(-c2cc(Cl)cc3c(=O)c4ccccc4n(C)c23)cc1F	.	94.0	.	66.0*[inhibitor]	-6.0	.	75.0	-16.0	96.0
Cc1ccc(NC(=S)NCCc2ccc(F)cc2)c(C)c1	0.9	96.0	3.1	86.0	11.0	40.1	.	.	.
CCc1ccc(CNC(=O)C2CCC(=O)N(CCc3ccc(Cl)cc3)C2)nc1 (stereo not drawn)	.	100.0	.	100.0	3.0	.	.	.	.
CCOc1ccc(-n2c(SCC(=O)NC)nnc2-c2ccco2)cc1	.	105.0	.	107.0	16.0	.	.	.	.
Cc1cc(C)n(-c2nc(NCCCN(C)C)c3c4c(sc3n2)CCCC4)n1	.	104.0	.	113.0	15.0	.	.	.	.
Cc1nc2nc(SCC(=O)NCCN3CCOCC3)nn2c(C)c1Cc1ccccc1	0.6	100.0	3.6	102.0	1.0	14.7	.	.	.
SMILES	ABCB1 block	MEKK3 PB1 HTS	ABCG2 block	MEKK2 WT-MEK5	MEKK2mut PB1 HTS	WT yeast gro inh	MEKK2wt confirm	MEKK2mut-MEK5	MEKK3-MEK5 inh
COc1cc(CCC(=O)N2CCN(c3ncccn3)CC2)cc(OC)c1OC	1.0	115.0	3.7	111.0	-6.0	3.0	.	.	.
Cc1nc(CS(=O)(=O)c2ccc(Cl)cc2)sc1C(=O)O	.	129.0*	.	129.0	23.0	.	101.0	-4.0	101.0
CCC1CCc2c([nH]c3ccccc3c2=O)O1 (stereo not drawn)	1.2	147.0*	5.5	110.0	2.0	21.7	99.0	5.0	103.0
CCCCOc1ccc2c(c1)/C(=C(\C(Cl)=C(Cl)Cl)[N+](=O)[O-])N2	-0.7	104.0	-1.8	93.0	-4.0	-11.2	.	.	.
CCOCCCNC(=O)c1cc(-c2ccc(Br)s2)nc2ccccc12	.	97.0	.	94.0	4.0	.	.	.	.
Cc1cccc(NC(=O)c2ccccc2NC(=O)c2ccco2)c1	.	108.0	.	114.0	8.0	.	.	.	.
Cc1[nH]n(-c2ccc([N+](=O)[O-])cc2)c(=O)c1C=NCC1CCCO1 (stereo not drawn)	0.5	94.0	4.7	90.0	-7.0	0.1	.	.	.
CCCCCCCCCCCCCCCCn1cc[n+](CC(C)=O)c1	-0.2	109.0	-1.1	220.0*	89.0*	97.9	203.0	68.0	108.0
CCOC(=O)C1(C)NC(c2cc(OC)c(OC)c(OC)c2)C2C(=O)N(CC)C(=O)C21 (stereo not drawn)	0.2	2.0*[inhibitor]	1.6	2.0*[inhibitor]	-14.0	12.2	108.0	6.0	104.0
O=C(C1CCN(c2nnc(-n3cccc3)s2)CC1)N1CCN(Cc2ccc3c(c2)OCO3)CC1	0.7	104.0	1.9	108.0	4.0	2.0	.	.	.
O=C(N/N=C\C=C\c1ccc2c(c1)OCO2)c1cccnc1	-0.6	135.0*	2.2	109.0	1.0	-9.4	103.0	0.0	101.0
CCN1CCN(Cc2ccc(NC(=O)c3cc(NC(=O)c4cncc(-c5ccc(C#N)cc5)c4)cc(OC)c3)cc2C(F)(F)F)CC1	.	118.0	.	189.0*	131.0*	.	129.0	16.0	38.0*
O=C(Cn1cnc2c(nnn2Cc2ccc(F)cc2)c1=O)Nc1ccccc1	.	107.0	.	105.0	-1.0	.	.	.	.
CCCCCCCCNC(C)C(O)c1ccc(SC(C)C)cc1 (stereo not drawn)	1.4	114.0	-1.0	142.0*	48.0*	98.3*	198.0	51.0	108.0
C#CCOCCOCCOCCNc1nc(N2CCN(C(=O)[C@H](CCCCN)n3cc([C@@H](N)CC(C)C)nn3)CC2)nc(N2CCN(C(=O)[C@H](Cc3ccc(O)cc3)n3cc([C@@H](N)CC(C)C)nn3)CC2)n1	-0.2	109.0	-0.7	151.0*	38.0	-27.3	140.0	20.0	106.0
